# Bioassay records as filed in PubChem.
# PHOSPHO1 inh – blocks human PHOSPHO1 phosphatase activity | recombinant PHOSPHO1, absorbance phosphatase assay | inhibition, % at 13.3 µM | actives 1.1% (n = 290,000) | AID 1565; in the data active = inhibition above about 60%
# Target sequence (Q8TCT1 whole entry, looked up): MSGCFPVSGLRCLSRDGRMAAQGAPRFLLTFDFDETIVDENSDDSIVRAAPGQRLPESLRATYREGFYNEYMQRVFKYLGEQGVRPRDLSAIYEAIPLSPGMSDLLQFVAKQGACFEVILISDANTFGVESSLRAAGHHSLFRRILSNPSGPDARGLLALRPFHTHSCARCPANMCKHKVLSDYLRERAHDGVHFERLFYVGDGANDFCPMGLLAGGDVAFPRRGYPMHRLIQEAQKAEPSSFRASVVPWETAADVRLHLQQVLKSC
# IMP-1 inhibitor – inhibitors of Pseudomonas aeruginosa IMP-1 metallo-beta-lactamase; purified IMP-1, nitrocefin hydrolysis, epi-absorbance fluorescence; inhibition, % at 5.6 µM; actives 0.45% (n = 290,000); AID 1556;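 active = inhibition above the mean plus 3 SD of all compounds in the same screening run, cut at about 4.5% in these data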;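 note: 0% = IMP-1 with DMSO and 100% = DMSO wells lacking enzyme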
#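 system = purified recombinant IMP-1 beta-lactamase | amount = 0.2 nM IMP-1, as dispensed | medium = HEPES buffer pH 7.1 with ZnSO4 and Brij 35 | times = 25 °C, 15 min preincubation, 25 min reaction | detection = plate fluorescence quenching by hydrolysis product, ex 480/em 530 nm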
# Yeast superoxide – yeast age-related superoxide inhibition as caloric restriction mimetic; superoxide response (% of plate mean), % at 10 µM; actives 0.18% (n = 330,000); S. cerevisiae aged cells, superoxide DHE fluorescence; hits give low values;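 active = superoxide response under a set limit, about three screen SD below normal, cut at about 65% in these data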;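 note: yeast aged for seven days with compound at 30 °C before DHE staining; 100% = average MFI of all compound-treated wells on the plate with controls excluded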
# PvdQ acylase – P. aeruginosa PvdQ acylase inhibition. purified PvdQ acylase, fluorescence plate reader. inhibition, % at 10 µM. actives 0.063% (n = 340,000). AID 488965; in the data active = inhibition above about 30%, passing the limit was not always enough;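 note: 0% = vehicle neutral wells and 100% = reference inhibitor wells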
# VIM-2 inh – blocks Pseudomonas aeruginosa VIM-2 metallo-beta-lactamase; inhibition, % at 5.6 µM; actives 0.89% (n = 290,000); purified VIM-2, nitrocefin hydrolysis, epi-absorbance fluorescence;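 active = inhibition above the mean of all tested compounds plus 3 SD, cutoff set per screening run, cut at about 7.5% in these data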;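 note: red hydrolysis product quenches plate fluorescence so inhibitors raise well fluorescence; 0% = enzyme with DMSO and 100% = DMSO without enzyme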
# VIM-2 inh confirm – VIM-2 inhibition, confirmation assay. shares compounds with IMP-1 inhibitor. purified VIM-2 enzyme, nitrocefin absorbance. actives 73% (n = 200). AID 1860. inhibition, % at 5.6 µM; in the data active = inhibition above about 8%;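 note: 0% = enzyme with vehicle and 100% = no enzyme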
# TEM-1 counter – blocks E. coli TEM-1 beta-lactamase, VIM-2 IMP-1 counter-screen | shares compounds with IMP-1 inhibitor | nitrocefin absorbance inhibition | inhibition, % at 5.6 µM | actives 50% (n = 200) | AID 2184; in the data active = inhibition above about 0.66%
# Target sequence (P62593 whole entry, looked up): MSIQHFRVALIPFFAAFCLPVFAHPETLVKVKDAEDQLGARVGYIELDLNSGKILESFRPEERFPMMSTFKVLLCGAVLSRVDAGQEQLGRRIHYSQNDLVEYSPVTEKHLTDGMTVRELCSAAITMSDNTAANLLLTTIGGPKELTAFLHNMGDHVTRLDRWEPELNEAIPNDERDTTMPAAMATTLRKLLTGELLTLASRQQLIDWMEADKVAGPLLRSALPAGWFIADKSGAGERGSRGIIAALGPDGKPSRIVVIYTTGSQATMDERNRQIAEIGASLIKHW
# IMP-1 inh conf – confirmation of P. aeruginosa IMP-1 metallo-beta-lactamase inhibitors. purified IMP-1 enzyme, absorbance substrate hydrolysis. inhibition, % at 5.6 µM. shares compounds with IMP-1 inhibitor. actives 60% (n = 200); in the data active = inhibition above about 4.9%;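 note: 0% = enzyme with vehicle and 100% = vehicle without enzyme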
# * marks the source's active call; other numbers are inactive results; . = no result shown. An excerpt weighted towards active compounds, which were near 2.2% of everything screened.
SMILES,PHOSPHO1 inh,IMP-1 inhibitor,Yeast superoxide,PvdQ acylase,VIM-2 inh,VIM-2 inh confirm,TEM-1 counter,IMP-1 inh conf
COCCCn1c(=NC(=O)c2ccccc2)c(C#N)cc2c(=O)n3cccc(C)c3nc21,-63,8.5*,104,-18,9.3*,18*,32*,11*
CCc1cc(=O)oc2c3c(cc(OCC(=O)NCc4ccco4)c12)OC(C)(C)CC3,13,1,81,-8,4,.,.,.
CCCCN1C(=O)C(C#N)CC2=C1CC(C)(C)CC2=O (configuration not stated),.,.,.,-12,.,.,.,.
CN(/N=C/c1ccc(-c2ccc([N+](=O)[O-])cc2)o1)c1ccccc1,24,30*,94,-9,26*,17*,27*,16*
Cc1cccc(C(=O)Nc2cc(S(=O)(=O)N3CCOCC3)ccc2N2CCCCC2)c1,.,.,99,-13,.,.,.,.
CC(=O)Nc1sc2c(c1-c1nc3ccccc3s1)CCN(C(C)C)C2,28,4.5*,98,13,18*,15*,-3,-1
Cc1ccc(C(=O)N2CCN(c3ccccn3)CC2)cc1[N+](=O)[O-],-1,-2,90,-25,-2,.,.,.
NC(=S)c1cc2ccc(O)cc2oc1=O,44,4.5*,.,-19,8,3,-8,-3
COc1ccc2[nH]c(C)c(C(=O)CN3CCN(C/C=C/c4ccccc4)CC3)c2c1,24,0,103,-9,4,.,.,.
COC(=O)C1C(c2ccccc2)C=CC(c2ccccc2)C1C(=O)O (configuration not stated),3,61*,88,-5,8.7*,3,-4,39*
CCOC(=O)N1C(=O)c2cc(OC)ccc2S1(=O)=O,40,38*,97,-7,9.4*,3,1.5*,5.3*
Cc1cc2nc3c(=O)[nH]c(=O)[nH]c3nc2c([N+](=O)[O-])c1N,6,12*,.,-1,12*,11*,20*,4
CCn1c(-c2nn(C)cc2Cl)n[nH]c1=S,-5,-4,95,0,2,.,.,.
COc1ccc(OCC(=O)Nc2cc(S(=O)(=O)N3CCCC3)ccc2Cl)cc1,.,.,.,-2,.,.,.,.
CC[C@]1(C(=O)OC)[C@H]2C(=O)N(C)C(=O)[C@H]2[C@H]2CN=C(SC)N21,.,.,.,-3,.,.,.,.
N#Cc1c(NC(=O)CSc2nc(N)cc(=O)[nH]2)sc2c1CCCC2,-19,1,100,7,-2,.,.,.
O=C(Nc1ccc(C(F)(F)F)cc1)c1ccc(NC(=O)C2CCCO2)cc1 (configuration not stated),23,16*,101,-9,9.1*,9.9*,-2,9.8*
Cc1ccc(C)c(-n2c(N)c(C(N)=O)sc2=S)c1,.,-1,113,-11,-3,.,.,.
NC(=O)c1ccc(N2CCCCCC2)c([N+](=O)[O-])c1,57,-2,109,-8,-2,.,.,.
O=P(O)(O)c1cc(-c2ccccc2)oc1-c1ccccc1,33,22*,108,-5,30*,40*,-2,23*
Cc1ccc(NC(=O)CSc2nc(=O)n(CCN(C)C)c3c2CCCC3)cc1Cl,.,.,87,19,.,.,.,.
CC(=O)Nc1ccc(N2C(=O)c3cccc4c(O)ccc(c34)C2=O)cc1,38,34*,91,-6,40*,30*,34*,28*
O=C(Nc1ccccc1)Nc1cnccn1,43,-2,101,7,-4,.,.,.
COc1cc(OC)c(-c2c3cc(O)c(=O)cc-3oc3cc(O)c(O)cc23)cc1OC,-12,7.0*,94,2,16*,49*,75*,46*
O=C(Nc1ccc2oc(-c3ccccc3F)nc2c1)c1ccc([N+](=O)[O-])o1,33,41*,99,13,12*,8.5*,7.1*,24*
SMILES,PHOSPHO1 inh,IMP-1 inhibitor,Yeast superoxide,PvdQ acylase,VIM-2 inh,VIM-2 inh confirm,TEM-1 counter,IMP-1 inh conf
COc1cccc(C2Nc3ccc4ccccc4c3C3=C2C(=O)CC(C)(C)C3)c1OCC(=O)O (configuration not stated),30,11*,101,-9,9.5*,8.1*,-1,4
O=C1C2C(c3ccccc3)C=CC(c3ccccc3)C2C(=O)N1c1ccccn1 (configuration not stated),0,75*,103,4,26*,12*,-5,37*
CCCC(=O)N1N=C(c2ccccc2)CC1c1cn(C)c2ccccc12 (configuration not stated),-37,-2,100,-11,-3,.,.,.
N#CC(C#N)=C1C=C2C=C(N3CCCCCC3)CCC2CC1 (configuration not stated),-21,38*,.,5,38*,64*,92*,58*
CC(O)(CC(=O)CC(=O)c1ccccc1)c1ccccc1 (configuration not stated),.,.,.,6,.,.,.,.
Cc1ccc2c(c1)c1ncnc(N3CCC4(CC3)OCCO4)c1n2C,10,-4,.,.,7,.,.,.
CCN(CC)CCOC(=O)c1ccc(N/C=C(/C#N)c2nc(-c3ccc(OC)cc3)cs2)cc1,-1,1,83,3,-2,.,.,.
CCN(CC)c1ccc2cc(-c3nc4ccccc4[nH]3)c(=O)oc2c1,7,18*,108,-12,13*,61*,105*,59*
Cc1cccc2sc(NC(=O)C3CSC4(C)CCC(=O)N34)nc12 (configuration not stated),3,-1,111,-10,-3,.,.,.
O=S(=O)(NCCCNS(=O)(=O)c1c(F)cccc1F)c1ccc2c(c1)OCCO2,.,.,110,2,.,.,.,.
CCOC(=O)C1=C(CSc2nc(-c3ccccc3)ccc2C#N)OC(N)=C(C#N)C1c1ccc(OC)cc1 (configuration not stated),-30,3,97,-11,1,.,.,.
Cc1cc(C)n2nc3nc4c(cc3c2n1)CCCC4,98*,5.0*,108,-12,11*,15*,-1,-1
Cc1cc(=O)oc2cc(OC(C)C(=O)NCc3ccccn3)ccc12 (configuration not stated),33,-2,87,3,-5,.,.,.
CCN(CC)c1ccc2cc(-c3nnc(-c4ccccc4)o3)c(=O)oc2c1,-3,8.3*,98,2,8.4*,33*,43*,26*
N#CC(c1ccc(=O)[nH]n1)c1ccc(Cl)cc1Cl (configuration not stated),46,-2,100,5,-2,.,.,.
